“And” between values parts separate entries of the source, which are not always exact repeats. Equal entries are not always repeated.
How the values were obtained:
[1] = 19F NMR pH titration of the free amino acid in solution; format: physicochemical; conditions: 19F NMR chemical shift vs pD
Method in brief: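 Free fluorinated Tyr amino acid (5 mg) dissolved in 30 mM deuterated PIPES buffer; pD adjusted with DCl or NaOD across pD 3.6–12.5. 19F spectra recorded on a 400 MHz spectrometer. The 19F chemical shift was plotted against pD and fitted to obtain pKa values.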

[2] = test system: 2,3,5-F3Y158 InhA; format: biochemical, Mycobacterium tuberculosis; conditions: 2,3,5-F3Y158 InhA vs wild-type
[3] = biological target: T1, wild-type InhA (Mycobacterium tuberculosis, UniProt P9WGR1); test: Direct binding fluorescence titration of NADH
[4] = biological target: 2,3,5-F3Y158 InhA; set-up: species or system Mycobacterium tuberculosis; conditions: NADH binding, 25 °C, pH 6.8
[5] = biological target: 3-FY158 InhA; test: Direct binding fluorescence titration of NADH; set-up: species or system Mycobacterium tuberculosis; conditions: 25 °C, pH 6.8
[6] = biological target: 3,5-F2Y158 InhA; set-up: species or system Mycobacterium tuberculosis; conditions: NADH binding, 25 °C, pH 6.8
[7] = biological target: 3-FY158 InhA; conditions: read-out: Kiapp; PT166, rapid reversible, global fit to equations 6 and 7
[8] = biological target: T1, wild-type InhA; conditions: read-out: Kiapp; PT166, rapid reversible, global fit to equations 6 and 7
[9] = biological target: 3,5-F2Y158 InhA; format: biochemical, Mycobacterium tuberculosis; conditions: read-out: Kiapp; PT166, rapid reversible, global fit to equations 6 and 7
[10] = test system: 2,3,5-F3Y158 InhA; format: biochemical, Mycobacterium tuberculosis
[11] = test system: Y158F mutant; conditions: cited from earlier work

Q: With `N[C@@H](Cc1cc(F)c(O)c(F)c1F)C(=O)O` [2,3,5-F3Y, 2,3,5-trifluoroTyr] as the compound, how does the “pKa of the hydroxyl group” value [1] read?
A: 6.5

Q: With `CCCCCCCCC/C=C/C(=O)SCCNC(=O)CCNC(=O)[C@H](O)C(C)(C)COP(=O)(O)OP(=O)(O)OC[C@H]1O[C@@H](n2cnc3c(N)ncnc32)[C@H](O)[C@@H]1OP(=O)(O)O` [DDCOA, trans-2-dodecenoyl-CoA] as the compound, how does the “fold higher KMapp for dd-CoA than wild-type InhA” value [2] read?
A: ~ 5 fold

Q: With `NC(=O)C1=CN([C@@H]2O[C@H](COP(=O)(O)OP(=O)(O)OC[C@H]3O[C@@H](n4cnc5c(N)ncnc54)[C@H](O)[C@@H]3O)[C@@H](O)[C@H]2O)C=CC1` [NADH] as the compound, how does the Kd ([3]; 25 °C, pH 6.8, C-terminal His-tag InhA) read?
A: 8.2 ± 0.3 µM

Q: What about the “N (Hill coefficient)” value ([3]; fit to Equation 1) of the same compound?
A: 3.1 ± 0.3

Q: What about the Kd [4] of the same compound?
A: 8.7 ± 0.2 µM

Q: And the Kd [5]?
A: 7.1 ± 0.6 µM

Q: And the Kd [6]?
A: 8.1 ± 0.5 µM

Q: Which Ki [7] does the source give for `CCCCCCc1cc(=O)c(Oc2ccccc2C)cn1C` [PT166] here?
A: 33 ± 1 nM

Q: What about the Ki [8] of the same compound?
A: 31 ± 1 nM

Q: What about the Ki [9] of the same compound?
A: 48 ± 1 nM

Q: And the “fold change (decrease in affinity) in Kiapp compared to wild-type” value ([10]; PT166, 2,3,5-F3Y158 InhA vs wild-type)?
A: ~ 7 fold and 7 fold

Q: And the Ki ([10]; read-out: Kiapp, PT166, rapid reversible, global fit to equations 6 and 7)?
A: 213 ± 2 nM

Q: For `Oc1cc(Cl)ccc1Oc1ccc(Cl)cc1Cl` [triclosan], which “fold lower affinity for Y158F mutant compared to wild-type InhA” value [11] is on record?
A: ~ 100 fold
